Test results published in ChEMBL document CHEMBL1141484, “Radiosyntheses of two positron emission tomography probes: [11C]Oseltamivir and its active metabolite [11C]Ro 64-0802” (Bioorg Med Chem Lett, 2008).

Assay: Ratio of drug level in brain to blood in iv dosed mouse
Format: ADME, organism-based
Details: brain/whole blood, read-out: BBR
How it was run: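 Brain/blood radioactivity ratio was taken from decay-corrected %ID/g tissue in whole brain and blood. Samples came from male Wister mice (30 g, 7 weeks) given the 11C tracer iv by tail vein (average 20 MBq/400 µL). Mice were sacrificed at 1–60 min after injection, three per time point.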

Row | Kp | Structure (SMILES)
1 | 0.06 | CCC(CC)O[C@@H]1C=C(C(=O)O)C[C@H](N)[C@H]1N[11C](C)=O
2 | 0.07 | CCOC(=O)C1=C[C@@H](OC(CC)CC)[C@H](N[11C](C)=O)[C@@H](N)C1
